Experimental data of several laboratories.
Lines come from different studies, so protocols differ.
Observed: enzyme activity
Action: inhibitor
LCK: Tyrosine-protein kinase Lck (LCK, Homo sapiens, UniProt P06239)
LCK phosphorylated: Tyrosine-protein kinase Lck, phosphorylated (LCK, Homo sapiens, UniProt P06239)

SMILES	target	method	concentration	remaining activity
COc1cc2ncnc(Nc3cccc(Cl)c3)c2cc1OC	LCK	–	0.5 µM	74.9%
COc1cc(Cl)c(C(=O)N[C@@H](CN[C@H]2CC[C@@H](N)CC2)Cc2ccc(C#N)cc2)cc1-c1ccc(CN[C@H](C)c2ccc(C)cc2)o1	LCK phosphorylated	–	1 µM	85%
Oc1cccc(-c2nc(N3CCOCC3)c3oc4ncccc4c3n2)c1	LCK	–	0.5 µM	98%
CC(C)(C)c1nc(-c2cccc(NS(=O)(=O)c3c(F)cccc3F)c2F)c(-c2ccnc(N)n2)s1	LCK	radiometric	1 µM	38%
O=c1cc(-c2cccc3c2Sc2ccccc2S3)oc(N2CCOCC2)c1	LCK	–	0.5 µM	98.1%
CCN(CC)c1ccc(C2=NNC(=O)CC2C)cc1[N+](=O)[O-] (centres unmarked)	LCK phosphorylated	–	10 µM	104%
Cc1sc(C(=O)NC2COC2)cc1-n1cc(NC(=O)Nc2c(F)cccc2Cl)cn1	LCK	–	10 µM	46.5%
Cc1ccc(NC(=O)c2ccc(C)c(C(F)(F)F)c2)cc1C#Cc1nn(C2CCC(O)CC2)c2ncnc(N)c12 (centres unmarked)	LCK phosphorylated	–	10 µM	0%
Cc1ccc(C(=O)Nc2ccc(CN3CCN(C)CC3)c(C(F)(F)F)c2)cc1C#Cc1cnc2cccnn12	LCK	–	23.5 nM	0.8%
Cc1cnc(NC2CCOCC2)nc1-n1cnc(C(=O)NC(CN)c2cc(F)cc(Cl)c2)c1 (centres unmarked)	LCK phosphorylated	radiometric	1 µM	109%
FC(F)c1nc2ccccc2n1-c1nc(N2CCOCC2)nc(N2CCOCC2)n1	LCK	–	10 µM	89%
CC(C)(O)[C@H]1CC[C@H](Nc2ccc3ncc(-c4cccc(C(F)(F)F)c4)n3n2)CC1	LCK	–	1 µM	11.1%
COc1cc(Nc2cnc(C#N)c(O[C@H](C)CN(C)C)n2)ncc1-c1cnn(C)c1	LCK	radiometric	10 µM	20%
COc1cc(Nc2c(C#N)cnc3cc(OCCCN4CCN(C)CC4)c(OC)cc23)c(Cl)cc1Cl	LCK	–	0.5 µM	1.88%
CCCOc1ccc(OC)c(F)c1C(=O)c1ccc(C(=O)N[C@@H]2CNC[C@H]2NC(=O)c2ccc3[nH]ncc3c2)cc1	LCK	–	10 µM	21%
Nc1nc(NC2CCCCC2)sc1C(=O)c1ccccc1	LCK	–	10 µM	86%
CC(C)N(CCC(=O)c1ccc2ccccc2c1)Cc1ccccc1	LCK	–	0.5 µM	98.9%
O=C(Nc1cnn(-c2csc(C(=O)NC3COC3)c2)c1)Nc1ccccc1Cl	LCK	–	5 µM	99.1%
N#CCCc1ccc2c(c1)-c1[nH]c3ccc([N+](=O)[O-])cc3c1CC(=O)N2	LCK	–	0.5 µM	78.2%
Cc1[nH]c(/C=C2\C(=O)Nc3ccc(F)cc32)c(C)c1C(=O)N[C@H]1CCN(C(=O)N(C)C)C1	LCK	–	1 µM	42%
